Molecules are shown by their SMILES. Calls of active or inactive are those of the source. The rule behind the calls is not given here.

Assay [1] has as its target T1, Estrogen receptor (Homo sapiens) (UniProt P03372).
T1 sequence (whole entry): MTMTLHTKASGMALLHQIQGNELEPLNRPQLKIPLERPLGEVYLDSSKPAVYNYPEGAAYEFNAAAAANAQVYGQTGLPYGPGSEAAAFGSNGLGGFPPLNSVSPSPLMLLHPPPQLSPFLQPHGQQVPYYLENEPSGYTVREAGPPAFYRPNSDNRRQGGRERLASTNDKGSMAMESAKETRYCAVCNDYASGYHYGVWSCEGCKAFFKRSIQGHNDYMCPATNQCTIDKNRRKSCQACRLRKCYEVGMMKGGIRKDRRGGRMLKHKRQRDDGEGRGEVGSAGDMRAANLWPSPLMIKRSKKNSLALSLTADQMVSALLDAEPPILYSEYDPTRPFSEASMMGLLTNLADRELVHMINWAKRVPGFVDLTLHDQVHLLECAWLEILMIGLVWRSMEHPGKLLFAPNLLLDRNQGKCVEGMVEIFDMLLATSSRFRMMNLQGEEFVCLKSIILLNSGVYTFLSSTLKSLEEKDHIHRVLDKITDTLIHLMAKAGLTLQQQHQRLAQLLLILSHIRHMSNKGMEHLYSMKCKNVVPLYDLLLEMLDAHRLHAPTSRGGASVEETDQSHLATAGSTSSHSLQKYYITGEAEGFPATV
Put plainly: Agonist activity at ER in human MCF7:WS8 cells assessed as increase in cell growth by measuring DNA level at 10^-6 M after 7 days by fluorescence analysis. The format is cell-based. In a few lines: (§1)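 MCF-7:WS8 cells kept 3 days in phenol red-free RPMI 1640 with 10% charcoal-stripped serum, then seeded at 10 000 cells/well. Next day treated with serial dilutions (10–12 to 10–6 M) or single therapeutic-level concentrations in estrogen-free medium. Medium changed every 2 days, 7 days total, triplicate points.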

Assay [2] has as its target T1, Estrogen receptor (Homo sapiens). Put plainly: Agonist activity at ER in human MCF7:WS8 cells assessed as increase in pS2 gene expression at 10^-6 M after 48 hrs by RT-PCR analysis. It is filed as cell-based. In short, it runs like this:
(§2)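 After 3 days estrogen starvation, MCF-7:WS8 cells were seeded at 300 000 cells/well and treated for 48 h, then harvested in Trizol. pS2, GREB1 and PgR mRNA measured by real-time PCR with primers checked by single-peak dissociation curves.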

The target is the same in assay [3]. The experiment in a line: Antagonist activity at ER in human MCF7:WS8 cells assessed as inhibition of estradiol-induced cell growth by measuring DNA level after 7 days treated at highesy drug concentration by fluorescence analysis. It is filed as cell-based.
The target is the same in assay [4]. Put plainly: Agonist activity at ER in human MCF7:WS8 cells assessed as increase in PgR gene expression at 10^-6 M after 48 hrs by RT-PCR analysis. The format is cell-based. In a few lines:
as §2

Assay [5] shares this target. The experiment in a line: Agonist activity at ER in human MCF7:WS8 cells assessed as increase in GREB1 gene expression at 10^-6 M after 48 hrs by RT-PCR analysis. It is filed as cell-based. In a few lines: as §2
The target is the same in assay [6]. Put plainly: Antagonist activity at ER in human MCF7:WS8 cells assessed as inhibition of estradiol-induced cell growth by measuring DNA level at 10^-6 M after 7 days by fluorescence analysis. It is filed as cell-based.
For assay [7] the target is unchanged. Put plainly: Agonist activity at ER in human MCF7:WS8 cells assessed as cell growth by measuring DNA level at 1.17 X 10^-9 M after 7 days by fluorescence analysis. It is filed as cell-based. In short, it runs like this:
as §1

The target is the same in assay [8]. The experiment in a line: Antagonist activity at ER in human MCF7:WS8 cells assessed as inhibition of estradiol-induced cell growth by measuring DNA level after 7 days by fluorescence analysis. It is filed as cell-based. Particulars: concentration not given here.
The nature of assay [9]: Effect on ER-alpha protein level in human MCF7:WS8 cells at 1 nM after 24 hrs by Western blot analysis. It is filed as functional. In a few lines: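 Cells estrogen-starved 3 days in phenol red-free RPMI 1640, 3 million seeded per 10 cm dish, treated 24 h. Lysates (20 μg protein by BCA) run on 4–12% Bis-Tris gels, blotted to nitrocellulose, probed with rabbit anti-ERα and anti-β-actin, detected by ECL. Densitometry normalized to β-actin, background subtracted, vehicle = 100%. Three independent experiments.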
In general terms: A western blot detects proteins with antibodies after separation by electrophoresis.

For assay [10], the target named is T1, Estrogen receptor (Homo sapiens). The experiment in a line: Agonist activity at ER in human MCF7:WS8 cells assessed as cell growth by measuring DNA level at 0.56 X 10^-9 M after 7 days by fluorescence analysis. It is filed as cell-based. In short, it runs like this: as §1

As a reminder, the inhibition is the share of the control response that was lost under treatment. Consider `CCOc1ccc(C2=C(c3ccccc3)CCCc3cc(O)ccc32)cc1`, for which the outcome in assay [1], in [2], in assay [4] and in assay [5] was Active. In addition, the inhibition in assay [3] and in assay [6] was 20% throughout.
With `CNCCOc1ccc2c(c1)CCCC(c1ccccc1)=C2c1ccc(O)cc1`, the result in assay [7] was inactive. Moreover, the result in assay [2], in [4] and in assay [5] was Active. Also, the inhibition in assay [3] and in [8] was 10% each time.
On to `COc1ccc(C2=C(c3ccccc3)CCCc3cc(O)ccc32)cc1`, for which the outcome in assay [1], in [2], in assay [4] and in [5] was Active. Besides, the inhibition in [3] worked out at 20%.
As for `COc1ccc2c(c1)CCCC(c1ccccc1)=C2c1ccc(O)cc1`, the outcome in assay [1], in assay [2], in [4] and in assay [5] was Active. The inhibition in assay [3] worked out at 20%.
`C[C@]12CC[C@@H]3c4ccc(O)cc4CC[C@H]3[C@@H]1CC[C@@H]2O` [ESTRADIOL] returned an Activity in [9] of 60%.
`CN(C)CCOc1ccc2c(c1)CCCC(c1ccccc1)=C2c1ccc(O)cc1`: the outcome in [1], in assay [2], in assay [4] and in assay [5] was Active. Besides, the outcome in assay [10] was inactive. The inhibition in assay [3] is 20%.
As to `CCC(=C(c1ccc(O)cc1)c1ccc(O)cc1)c1ccccc1`, the result in assay [1], in assay [2], in [4] and in [5] was Active. Moreover, in assay [3], the inhibition came to 20%.
As for `CCOc1ccc2c(c1)CCCC(c1ccccc1)=C2c1ccc(O)cc1`, the outcome in assay [1], in [2], in assay [4] and in assay [5] was Active. For the same compound, the inhibition in [3] is 20%.
Turning to `CCC(=C(c1ccc(O)cc1)c1ccc(O)cc1)c1ccc(O)cc1`, the result in [2], in [4] and in assay [5] was Active. The inhibition in assay [3] is 20%.

Source of the values: ChEMBL document CHEMBL3286188 (J Med Chem, 2014).
